# Experimental data taken from PubChem BioAssay.
# A number with no mark means an inactive call. Inconclusive results are not listed. Active and inactive are the calls of the source.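 How the source made its calls, unless noted: active means RAM network inhibition above 8.4% in each of two replicates, 3 SD over the compound average; inconclusive means above 8.4% inhibition in only one replicate; inactive means 8.4% inhibition or less in each replicate.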
# Tests used:
# [1] = S. cerevisiae growth inhibition in permissive medium (OD615), pilot counter-assay for S. cerevisiae lifespan shortening project, permissive growth control (AID 705;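 active means growth inhibition above 25% in both replicates, a cutoff set 3 SD above the mean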); conditions: OD615, 24 h, at 10 µM, stronger effect = higher value
# Procedure, shortened: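 Material: engineered DeaD yeast; Compound: one dose 10 µM, DMSO 0.25% final; Detection: absorbance (optical density) at 615 nm; Buffer or medium: permissive raffinose/galactose medium; Timing: 24 h exposure, 30 °C.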
# [2] = S. cerevisiae growth inhibition in restrictive medium, OD615, pilot screen, restrictive growth control, yeast lifespan reduction project (AID 706;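 active means growth inhibition above a set limit, 3 SD over mean compound inhibition, in both replicates, cut at about 43% in these data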;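 further: modified DeaD lifespan yeast strain shifted to restrictive glucose medium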); conditions: OD615, 48 h, at 10 µM, stronger effect = higher value
# Procedure, shortened: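 Buffer or medium: restrictive glucose medium (CSMM-D); test system: modified S. cerevisiae; doses: single dose of 10 µM compound final, 0.25% DMSO; schedule: 48 h compound exposure at 30 °C; detection: absorbance (optical density) measured at 615 nm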
# [3] = doxorubicin toxicity protection in MRP-1 cells – H69AR cells, CellTiter-Glo, duplicate, MRP-1 activator project, pilot screen (AID 807;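 active means viability increase at or above a cutoff of the median across tested compounds plus 3 SD, cut at about 8.5% in these data, passing the limit was not always enough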;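 further: compound pretreatment 18-22 h then 72 h combined with doxorubicin; 0% = doxorubicin alone and 100% = vehicle without doxorubicin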); conditions: H69AR viability with doxorubicin, CellTiter-Glo luminescence; at 10 µM; stronger effect = higher value
# [4] = viability of HCT116 without oncogenic beta-catenin – human colon tumor cells, pilot screen (AID 823;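 active means cell viability at or below a set limit in both duplicate runs, the limit being the all-compound median minus 4 SD, cut at about 23% in these data, passing the limit was not always enough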;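 further: 0% = wells killed by 20 µM Hyamine and 100% = untreated DMSO cell wells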); conditions: HCT116 beta-catenin knockout viability, CellTiter-Glo, 60 h; at 10 µM; stronger effect = lower value
# [5] = viability of PTEN-null HCT116 cells – cell-based, HCT116 clonal line, CellTiter-Glo, pilot screen (AID 824;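 active means viability at or below 27.92% in each of two runs, the all-compound median minus 4 SD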;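 further: 0% = 20 µM Hyamine control and 100% = vehicle cell control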); conditions: HCT116 PTEN-deleted viability, 60 h, at 10 µM, stronger effect = lower value
# [6] = RAM pathway blockade in budding yeast – dse1pr::URA3 reporter, 5-FOA selection, pilot screen (AID 869;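 active means inhibition over a set limit, the all-compound mean plus 3 SD, in both replicate runs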;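 further: 0% = DMSO wells with no growth and 100% = 10 µM 1-NA-PP1 with full growth; RAM network block rescues cells from 5-FOA so hits raise OD615 growth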); conditions: S. cerevisiae dse1pr::URA3 5-FOA growth, OD615, 2 d; at 10 µM; stronger effect = higher value; strain carries analog-sensitive mutant Cbk1 kinase
# [7] = RAM signaling pathway blockade in yeast – S. cerevisiae, Pdr1DBD-CYC8 efflux-inhibited sensitized strain, primary screen (AID 1298);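 further: 0% = DMSO untreated cells without growth and 100% = 10 µM 1-NA-PP1 full growth; higher means more yeast growth rescued from 5-FOA killing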; conditions: S. cerevisiae cbk1-as DSE1-URA3 strain, 5-FOA growth OD615, 2 d; at 50 µM; stronger effect = higher value
Compound,growth inhibition [1] [%],growth inhibition [2],viability increase [3] [%],viability [4],viability [5],inhibition [6] [%],RAM network inhibition [7] [%]
CCOc1ccc(NC(=O)CN2C(=O)COc3ccc(Cl)cc32)cc1,-17,-12.8%,3.8,97.4%,90.1%,2.06,6.61
CCCCCSc1nnc2c(n1)OC(C)N(C(C)=O)c1ccccc1-2 (stereo unspecified),-10.3,-6.29%,-4.28,82.8%,86.5%,1.47,2.22
CC1CCCN(C(c2ccccc2)c2sc3ncnn3c2O)C1 (stereo unspecified),-7.14,-1.14%,3.23,96.6%,84.8%,2.16,4.56
N#Cc1nc(-c2ccccc2Cl)oc1NCC1CCCO1 (stereo unspecified),-2.88,8.84%,0.31,91.1%,86.8%,1.48,1.33
COc1ccc(-c2nn(CC(=O)N(C)C)c(=O)c3ccccc23)cc1,-7.62,-6.71%,-1.08,99.8%,86.4%,1.01,0.6
Cc1ccc(-c2nc3cccnc3o2)cc1NC(=O)COc1ccc(Cl)cc1C,-19.4,-8.21%,-8.36,17.5% (active),4.66% (active),1.5,8.1
NC(=O)c1oc2ccccc2c1NC(=O)CCc1ccccc1,1.12,2.84%,-2.96,96.8%,97.2%,0.36,3.76
O=C(NCC(c1cccs1)N1CCOCC1)c1cc2ccccc2o1 (stereo unspecified),-2.08,-15.1%,-1.69,99.3%,100%,0.345,0.26
COc1ccc(C2C(C(=O)c3ccco3)=C(O)C(=O)N2CCc2ccccc2)cc1OC (stereo unspecified),-12.1,7.54%,-1.95,101%,92.5%,5.36,4.36
CCN(CC)CCOc1ccc(Br)cc1,-12.9,-12.2%,-0.72,90.1%,103%,1.24,1.1
O=C(c1ccccc1)c1ccc2nc(N3CCCCC3)c3nncn3c2c1,12.4,57.7% (active),-3.48,45.4%,56.4%,2.53,4.08
Clc1ccc(-c2nnn(Cc3nc4ccccc4s3)n2)cc1,-2.44,-17.7%,-2.27,92.6%,96.6%,0.615,2.46
OC1CC(c2ccco2)NC2(CCCCC2)C1 (stereo unspecified),-4.09,1.06%,-1.66,97.2%,94.6%,0.39,2.73
CC1(C)CC(=O)N(c2ccccc2)C1(C)O (stereo unspecified),-8.08,-4.3%,0.17,93.7%,104%,0.395,1.53
CCOc1ccc2nc(N3CCC(C(=O)N4CCN(c5ccccn5)CC4)CC3)sc2c1,-4.53,-8.55%,-6.17,50.9%,55.7%,-0.605,2.36
CC(=O)C1C(c2ccc(O)cc2)NC(=O)NC1(O)C(F)(F)F (stereo unspecified),-15.9,-25.1%,-1.41,102%,98.7%,2.78,4.56
COc1cc2[nH]c(=O)n(CCCCCC(=O)N3CCN(c4ccccc4)CC3)c(=O)c2cc1OC,-20.4,-2.1%,-4.46,58.5%,52.5%,1.25,0.58
CN(C)CCN(Cc1ccccc1)c1ccnc(N(C)C)c1C#N,-13.2,-17.6%,-4.22,85.2%,89.5%,1.11,2.08
Cc1ccsc1C1C2=C(CC(C)(C)CC2=O)Nc2ncnn21 (stereo unspecified),-13.7,11.9%,-4.49,101%,102%,1.98,4.28
C(=C\c1ccccc1)/CSc1nnc(-c2cccnc2)o1,8.71,32.7%,0.3,99.9%,93.1%,0.04,0.25
CCOc1ccc(-n2c(SCC(=O)Nc3ccc4c(c3)OCO4)nc3c(c2=O)SCC3)cc1,3.25,-5.91%,-1.65,92.5%,86.5%,1.83,4.16
COC(=O)c1ccsc1NC(=O)C1COc2ccccc2O1 (stereo unspecified),6.25,8.76%,-1.07,92.4%,85.5%,0.425,8.05
CC1(C)CC(=O)C(C=NCCN2CCN(C(=O)CC3CCCC3)CC2)=C(O)C1,-24.8,-8.86%,-1.93,96.9%,95.2%,1.25,7.49
CCOC(=O)C1=C(C)Nc2nc(C)nn2C1c1ccc(OCC)c(OC)c1 (stereo unspecified),-8.05,-3.29%,-4.07,101%,99%,1.44,0.63

Compound,growth inhibition [1] [%],growth inhibition [2],viability increase [3] [%],viability [4],viability [5],inhibition [6] [%],RAM network inhibition [7] [%]
NS(=O)(=O)c1ccc(CCNC(=O)NC2(C(F)(F)F)Oc3ccccc3O2)cc1,-2.1,-6.81%,-6.42,63.4%,80.3%,0.12,3.68
COc1ccc(Nc2oc(COc3ccccc3F)nc2C#N)cc1,-10.6,11.6%,-7.35,51.3%,53.3%,2.25,3.24
COCCN1C(=O)c2oc3ccccc3c(=O)c2C1c1ccc(C(=O)OC)cc1 (stereo unspecified),-1.7,5.81%,-1.14,94.3%,89.1%,0.775,2.37
O=C(CCS(=O)(=O)c1ccccc1)Nc1nccs1,-13.9,-10.5%,-8.48,62.2%,72.7%,1.48,5.64
Cc1ccc(CC2C(=O)N(c3ncccn3)C(=O)C2C)cc1 (stereo unspecified),-5.95,-9.6%,0.74,104%,93.1%,0.685,1.72
CC(CCc1ccco1)NC(=O)Cn1nc(Cc2ccncc2)c2ccccc2c1=O (stereo unspecified),-0.065,3.82%,-4.14,89.4%,92.7%,2.26,1.95
COc1ccc(N(CC(=O)Nc2ccc3c(c2)OCCO3)S(=O)(=O)c2c(C)nn(C)c2C)cc1,-9.27,-19.9%,-2.36,99.4%,95.9%,0.73,4.15
FC(F)(F)C12CC(c3ccccc3)=NCCN1CCN2 (stereo unspecified),-4.15,4.43%,-1.23,102%,97.9%,1.35,-0.53
COc1ccc(Nc2ccc3c(c2)=NC2(CCCCC2)[N+]=3[O-])cc1,-9.92,-11.8%,-8.28,2.19% (active),1.61% (active),4.35,6.69
COc1ccc(N2CSC3=C(C#N)C(c4cc(OC)c(OC)cc4OC)CC(=O)N3C2)c(OC)c1 (stereo unspecified),-2.5,31.1%,-5.15,71.6%,76.7%,1.16,2.63
N#CCCN(CCC#N)C(=O)c1ccc(Cl)cc1,-2.15,-11.1%,-1.59,92.7%,93.2%,1.3,3.78
COc1ccc(CN2CCN(c3cccc(C)c3C)CC2)cc1OC,-8.54,-1.75%,-1.96,51.8%,54%,1.5,1.07
COC(=O)C1=C(C)N(C)C(=O)NC1c1ccc(C)cc1 (stereo unspecified),0.9,-13.4%,0.2,105%,101%,2.69,-0.17
O=S(=O)(c1cccc(-c2nnc(-c3cccnc3)o2)c1)N1CCCCC1,1.58,-5.17%,-3.4,86.9%,84.7%,1.22,2.99
CC(C)Sc1nc(SCC(=O)NCc2ccco2)c2c3c(sc2n1)COC(C)(C)C3,-10.2,-10.9%,-3.75,83.2%,86.2%,0.615,11.6
CCn1cc(C2=NC(C(C)C)CO2)c2ccccc21 (stereo unspecified),-12,-6.49%,-2.74,99.2%,95.9%,1.54,2.06
CCOC(=O)Cc1csc(NC(NC(=O)CC)(C(F)(F)F)C(F)(F)F)n1,0.765,-2.19%,-0.75,99.6%,96.7%,3.13,6.43
CCN(C(=O)CSc1nnnn1-c1cc(C)ccc1OC)C1CCS(=O)(=O)C1 (stereo unspecified),-6.25,4.34%,-1.65,99%,94.6%,1.56,-1.67
CCCC(c1c(C)n(C)n(-c2ccccc2)c1=O)c1c(C)n(C)n(-c2ccccc2)c1=O,-9.58,-13.4%,-1.18,90.2%,103%,1.16,4.48
O=C(Nc1ccc(F)cc1F)N1CCN(C/C=C/c2ccccc2)CC1,-1.48,2.67%,0.1,86.7%,89%,2.04,0.95
O=C1c2ccccc2S(=O)(=O)N1CC(O)COc1ccc(Br)cc1 (stereo unspecified),-2.32,5.18%,-0.35,106%,97.4%,1.39,2.2
O=C1N(O)C2(C=CCCC2)/C(=N\O)C12CCCCC2 (stereo unspecified),-11.1,-1.67%,-2.64,90.1%,100%,-0.15,1.27
O=C(NC1CCCc2ccccc21)C1CCN(C(=O)c2sccc2-n2cccc2)CC1 (stereo unspecified),-5.99,-8.89%,-4.24,84.7%,78.7%,-0.305,4.28
Cc1ccc(S(=O)(=O)n2ccnc2)cc1C,-7.98,-8.12%,-0.49,96.1%,88.9%,1.86,2.35
